Results pooled from the literature.
Protocols differ between the studies behind these lines.
Target: Serine/threonine-protein kinase BRSK2 (BRSK2, Homo sapiens, UniProt Q8IWQ3)
Residues used in one study (Q8IWQ3 1-736): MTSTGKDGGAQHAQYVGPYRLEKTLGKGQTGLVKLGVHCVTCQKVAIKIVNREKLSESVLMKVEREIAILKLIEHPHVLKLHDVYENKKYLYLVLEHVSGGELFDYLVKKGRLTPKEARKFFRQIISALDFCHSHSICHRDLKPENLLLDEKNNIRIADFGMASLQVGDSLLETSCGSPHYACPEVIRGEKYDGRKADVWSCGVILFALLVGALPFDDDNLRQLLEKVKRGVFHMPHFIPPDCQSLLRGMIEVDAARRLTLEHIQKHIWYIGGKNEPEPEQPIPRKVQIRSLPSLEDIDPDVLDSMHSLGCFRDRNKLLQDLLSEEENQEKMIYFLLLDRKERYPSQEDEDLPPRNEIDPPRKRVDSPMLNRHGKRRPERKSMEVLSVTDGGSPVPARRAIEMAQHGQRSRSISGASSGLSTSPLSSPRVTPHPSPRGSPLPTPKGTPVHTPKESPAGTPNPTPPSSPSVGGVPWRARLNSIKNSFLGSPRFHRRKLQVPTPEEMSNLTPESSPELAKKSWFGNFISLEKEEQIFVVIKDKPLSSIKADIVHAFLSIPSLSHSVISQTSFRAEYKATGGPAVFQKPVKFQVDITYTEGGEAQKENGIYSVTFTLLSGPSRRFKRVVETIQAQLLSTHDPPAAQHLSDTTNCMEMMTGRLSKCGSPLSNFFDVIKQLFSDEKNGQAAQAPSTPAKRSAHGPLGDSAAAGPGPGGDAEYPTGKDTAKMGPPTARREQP

C[C@H](c1ccc(F)cc1)N(Cc1cccc(C(=O)O)c1)C(=O)c1cnc2ccccc2c1
remaining binding (cell-free assay, competition with immobilised ligand; 1 µM): 100%

O=C(c1ccc(Nc2ncc(Cl)c(-c3ccc(Cl)s3)n2)cc1)N1CCC(N2CCCC2)CC1
remaining binding (binding, competition with immobilised ligand; 1 µM): 58%

NS(=O)(=O)c1cc(NC(=O)Cc2ccccc2)ccc1Oc1cccc(Cl)c1
remaining binding (cell-free assay, competition with immobilised ligand; 1 µM): 91%

Cc1cnc(Nc2ccc(C(=O)N3CCC(N4CCCC4)CC3)cc2)nc1-c1cc2ccccc2s1
remaining binding (binding, competition with immobilised ligand; 1 µM): 42%

CCN1CCN(Cc2ccc(C(=O)Nc3ccc(C)c(Oc4ccc5c(c4)CC(=O)N5)c3)cc2C(F)(F)F)CC1
remaining binding (binding, competition with immobilised ligand; 1 µM): 100%

CN(C)c1nccc(-c2cnn3ncccc23)n1
remaining binding (binding; 1 µM): 84%

Nc1cnc(N2CCc3cc(S(=O)(=O)Nc4c(F)cc(Cl)cc4F)cc(N4CCCC4=O)c32)nc1
remaining binding (cell-free assay, competition with immobilised ligand; 1 µM): 80%

C[C@@H]1CCN(c2nccc(-c3cnn4ncccc34)n2)C1
remaining binding (binding; 1 µM): 91%

COc1cc(-c2cn(C3CCc4ccccc4N(CC(F)(F)F)C3=O)nn2)ccc1-n1ccc(C)n1 (stereo not drawn)
remaining binding (cell-free assay, competition with immobilised ligand; 1 µM): 97%

O=C(c1ccc(Nc2ncc(Cl)c(-c3cc4ccccc4s3)n2)cc1)N1CCC(N2CCCC2)CC1
remaining binding (binding, competition with immobilised ligand; 1 µM): 53%

C[C@@H](c1ccc(-n2cnc3c(N)ncnc32)cc1)N1CCc2nn(C)c(Cc3ccccc3)c2C1=O
remaining binding (binding, competition with immobilised ligand; 0.1 µM): 90%

O=C(Nc1cccnn1)N1CC(C/C=C/c2cncc(Oc3ccc(C(F)(F)F)cn3)n2)C1
remaining binding (cell-free assay, competition with immobilised ligand; 1 µM): 100%

N[C@H]1CCN(c2nccc(-c3cnn4ncccc34)n2)C1
remaining binding (binding; 1 µM): 100%

COc1cnc(Nc2cccc(S(N)(=O)=O)c2)nc1N1CCN(c2ccccc2)CC1
remaining binding (binding, competition with immobilised ligand; 1 µM): 100%

CN(CCCC(F)(F)F)c1nccc(-c2cnn3ncccc23)n1
remaining binding (binding; 1 µM): 100%

COc1ncc2cc3ccccc3nc2c1C#N
remaining binding (cell-free assay, competition with immobilised ligand; 5 µM): 74%

c1cnn2ncc(-c3ccnc(N4CCC45COC5)n3)c2c1
remaining binding (binding; 1 µM): 84%

O=C(Nc1c[nH]nc1C(=O)NC1CCNCC1)c1cc(F)cc(F)c1
remaining binding (binding, competition with immobilised ligand; 1 µM): 100%

COc1ccc2cc(OCC3(C(=O)O)CN(C(=O)c4ccc(F)cc4)C3)ccc2c1
remaining binding (cell-free assay, competition with immobilised ligand; 1 µM): 100%

CN(C)c1ncc(F)c(-c2cnn3ncccc23)n1
remaining binding (binding; 1 µM): 100%

c1cncc(-c2cccc(Nc3nccc(NC4CCCCC4)n3)c2)c1
remaining binding (binding, competition with immobilised ligand; 10 µM): 99%
